Structures are written as SMILES. ≈ marks a conversion by molar mass, not a printed value. Calls of active or inactive are those of the source. No cut-off for these calls is given here.

For one experiment, the system named is HeLa. Nature of the experiment: Cytotoxicity against human HeLa cells measured after 7 days by MTT assay. It is filed as functional, cell-based.
The next experiment relates to Bacillus cereus. Nature of the experiment: Antibacterial activity against Bacillus cereus ATCC 11778 by microplate assay. In kind it is functional, organism-based.
Another experiment relates to A549. The experiment in a line: Cytotoxicity against human A549 cells measured after 7 days by MTT assay. In kind it is functional, cell-based. (Formazan colour is commonly taken as a measure of viable cells.)
The next experiment relates to Vibrio parahaemolyticus. The experiment in a line: Antibacterial activity against Vibrio parahaemolyticus ATCC 17802 by microplate assay. It is filed as functional, organism-based.
A further experiment relates to RAW264.7. Nature of the experiment: Inhibition of LPS-induced nitric oxide production in mouse RAW264.7 cells preincubated for 30 mins followed by LPS-stimulation and measured after 24 hrs by Griess assay. In kind it is functional, cell-based. An outline of the steps: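 RAW264.7 macrophages seeded at 50 000 cells/well and grown 24 h, then exposed to compound for 30 min at 37 °C before LPS (100 ng/mL) co-incubation for 24 h. Nitrite in supernatant measured by Griess reagent (10 min mixing), absorbance 540 nm. Compounds from 10 mM DMSO stocks; final DMSO ≤0.1%. Dexamethasone positive control. Triplicate runs; IC50 calculated.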
(In general: Nitrite, measured by Griess reagent, commonly stands in for NO production.)

In the next experiment the test system is Helicoverpa armigera. The experiment in a line: Insecticidal activity against Helicoverpa armigera hubner measured every other day for 8 days starting from 2 days post dosing. In kind it is functional, organism-based. An outline of the steps:
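Neonate H. armigera larvae fed artificial diet dosed with serial dilutions of compound (1 mg/mL in DMSO) at 200, 100, 50, 25 and 12.5 μL/well in six-well plates; three groups of three larvae, 3 replicates per treatment. Held at 25 ± 1 °C, 80% relative humidity. Dead larvae counted on days 2, 4, 6, 8. DMSO negative, azadirachtin positive, plain diet blank controls.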

The subject of another experiment is Escherichia coli. The experiment in a line: Antibacterial activity against Escherichia coli ATCC 25922 by microplate assay. It is filed as functional, organism-based.
In experiment [1] the test system is Staphylococcus aureus. Nature of the experiment: Antibacterial activity against methicillin-resistant Staphylococcus aureus ATCC 33591 by microplate assay. In kind it is functional, organism-based. Put shortly:
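MRSA (ATCC 33591) was one strain in a panel of six pathogenic bacteria: four general and two marine Vibrio. Assayed by the microplate method, with ciprofloxacin as positive control.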

The test system of the next experiment is HepG2. Nature of the experiment: Cytotoxicity against human HepG2 cells measured after 7 days by MTT assay. In kind it is functional, cell-based.
The next experiment has as its system Vibrio alginolyticus. Nature of the experiment: Antibacterial activity against Vibrio alginolyticus ATCC 17749 by microplate assay. It is filed as functional, organism-based. As to conditions: NBRC 15630 = ATCC 17749.
Experiment [2] concerns Staphylococcus aureus. Nature of the experiment: Antibacterial activity against Staphylococcus aureus ATCC 25923 by microplate assay. In kind it is functional, organism-based.
For another experiment, the system named is Caenorhabditis elegans. Nature of the experiment: Insecticidal activity against Caenorhabditis elegans measured at 12 […]. It is filed as functional, organism-based. An outline of the steps:
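L1 C. elegans (30−40 worms/well) in S medium with E. coli OP50 and chloramphenicol, exposed to compound at 40, 20, 10, 5, 1 and 0 μg/mL diluted in filter-sterilized M-9; 3 replicates per treatment. Plates sealed, kept at 24 °C for 60 h in the dark; dead larvae counted at 12, 24, 36, 48, 60. M-9 negative control, levamisole 1 mg/mL positive control.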

Take `CC(=O)CCC[C@@H]1C[C@@H]2C[C@@H](O)CC(O)=C2C(=O)O1`: the outcome in the experiment with HeLa, in the experiment with Bacillus cereus, in the experiment on A549, in the experiment with Vibrio parahaemolyticus, in the experiment on Escherichia coli and in the experiment with Staphylococcus aureus [1] was inactive. The outcome in the experiment on HepG2, in the experiment on Vibrio alginolyticus and in the experiment with Staphylococcus aureus [2] was inactive. The inhibition entry in the experiment on RAW264.7 was “inactive”. Also, the IC50 (commonly the concentration needed to halve the response being measured) in the experiment on Helicoverpa armigera is 200 µg/mL (≈ 745 µM).
Turning to `COc1ccc2c(c1O)C(=O)O[C@H](CCCO)C2`, the result with HeLa, in the experiment with Bacillus cereus, in the experiment with A549, in the experiment on Vibrio parahaemolyticus, with Escherichia coli and in the experiment on Staphylococcus aureus [1] was inactive. Also, the result in the experiment on HepG2, with Vibrio alginolyticus and in the experiment with Staphylococcus aureus [2] was inactive. The inhibition entry with RAW264.7 is “inactive”.
As for `COC(=O)CC[C@@H]1Cc2ccc(O)c(OC)c2C(=O)O1`, the result in the experiment with HeLa, with Bacillus cereus, in the experiment on A549, with Vibrio parahaemolyticus, in the experiment on Escherichia coli and in the experiment on Staphylococcus aureus [1] was inactive. Moreover, the result in the experiment on HepG2, in the experiment with Vibrio alginolyticus and in the experiment on Staphylococcus aureus [2] was inactive. In addition, the inhibition result with RAW264.7 is “inactive”. For the same compound, in the experiment on Helicoverpa armigera, the IC50 was 200 µg/mL (≈ 714 µM).
As for `C[C@@H](O)CCC[C@H]1OC(=O)c2c(O)cccc2[C@@H]1O`, the result with HeLa, with Bacillus cereus, in the experiment with A549, with Vibrio parahaemolyticus, in the experiment on Escherichia coli and in the experiment with Staphylococcus aureus [1] was inactive. Moreover, the result in the experiment with HepG2, in the experiment with Vibrio alginolyticus and with Staphylococcus aureus [2] was inactive. For the same compound, the inhibition result in the experiment on RAW264.7 is “inactive”. In the experiment on Helicoverpa armigera, this compound showed an IC50 of 100 µg/mL (≈ 376 µM).
`C[C@H](O)CCC[C@@H]1C[C@@H]2C[C@@H](O)CC(O)=C2C(=O)O1`: the result in the experiment on HeLa, in the experiment with Bacillus cereus, in the experiment on A549, with Vibrio parahaemolyticus, in the experiment with Escherichia coli and with Staphylococcus aureus [1] was inactive. For the same compound, the result in the experiment with HepG2, with Vibrio alginolyticus and in the experiment with Staphylococcus aureus [2] was inactive. Moreover, in the experiment on RAW264.7, the inhibition entry is “inactive”. In the experiment with Helicoverpa armigera, this compound came in with an IC50 of 200 µg/mL (≈ 740 µM).
Turning to `CC(=O)CCC[C@@H]1Cc2cccc(O)c2C(=O)O1`, the result with HeLa, in the experiment on Bacillus cereus, with A549, in the experiment with Vibrio parahaemolyticus, with Escherichia coli and in the experiment with Staphylococcus aureus [1] was inactive. Further, the result with HepG2, with Vibrio alginolyticus and in the experiment on Staphylococcus aureus [2] was inactive. Also, the inhibition result with RAW264.7 is “inactive”.
In the case of `C=C1[C@]2(C)C(=O)[C@]3(O)[C@@H](C)OC(=O)[C@]13[C@@]1(C)CC[C@@]3(C=CC(=O)OC3(C)C)C(C)=C1[C@@H]2OC(C)=O`, the outcome in the experiment with HeLa, in the experiment on Bacillus cereus, with A549, in the experiment on Vibrio parahaemolyticus, with Escherichia coli and with Staphylococcus aureus [1] was inactive. The result in the experiment with HepG2, with Vibrio alginolyticus and in the experiment on Staphylococcus aureus [2] was inactive. In addition, the inhibition result in the experiment with RAW264.7 is “inactive”.
For `c1ccc([C@H]2CN3CCSC3=N2)cc1` [LEVAMISOLE], the EC50 – broadly, the concentration needed to bring the measured effect to its halfway point – in the experiment with Caenorhabditis elegans was determined as 4.8 µg/mL (≈ 23.5 µM).
For the compound `O=C1O[C@H](CCCO)Cc2cccc(O)c21`, the outcome in the experiment on HeLa, in the experiment with Bacillus cereus, with A549, in the experiment on Vibrio parahaemolyticus, in the experiment with Escherichia coli and in the experiment with Staphylococcus aureus [1] was inactive. Also, the result with HepG2, in the experiment with Vibrio alginolyticus and with Staphylococcus aureus [2] was inactive. The inhibition entry with RAW264.7 was “inactive”.
Turning to `C=C1[C@@]23C(=O)O[C@H](C)[C@]24O[C@@]2(C(=C)[C@]5(CCC(=O)OC5(C)C)C[C@@H](O)[C@]32C)[C@H](OC(C)=O)[C@@]1(C)OC4=O`, the outcome with HeLa, in the experiment with Bacillus cereus, in the experiment with A549, in the experiment with Vibrio parahaemolyticus, in the experiment with Escherichia coli and with Staphylococcus aureus [1] was inactive. In addition, the outcome in the experiment on HepG2, in the experiment on Vibrio alginolyticus and in the experiment on Staphylococcus aureus [2] was inactive. Further, the inhibition result in the experiment with RAW264.7 was “inactive”. Besides, inhibition with Helicoverpa armigera was half-maximal at 50 µg/mL (≈ 96.8 µM) (IC50).
Regarding `COc1c(O)ccc2c1C(=O)O[C@H](CCC[C@@H](C)O)C2`, the result with HeLa, in the experiment on Bacillus cereus, with A549, with Vibrio parahaemolyticus, in the experiment with Escherichia coli and in the experiment with Staphylococcus aureus [1] was inactive. Also, the outcome in the experiment on HepG2, in the experiment on Vibrio alginolyticus and in the experiment on Staphylococcus aureus [2] was inactive. The inhibition result in the experiment on RAW264.7 is “inactive”.
As to `C[C@@H](O)CCC[C@@H]1Cc2c(O)ccc(O)c2C(=O)O1`, the result with HeLa, with Bacillus cereus, in the experiment on A549, in the experiment on Vibrio parahaemolyticus, with Escherichia coli and in the experiment on Staphylococcus aureus [1] was inactive. For the same compound, the result in the experiment with HepG2, in the experiment on Vibrio alginolyticus and with Staphylococcus aureus [2] was inactive. Further, the inhibition entry in the experiment with RAW264.7 is “inactive”. In the experiment on Helicoverpa armigera, this compound showed an IC50 of 100 µg/mL (≈ 376 µM).
Take `C=C1[C@@]23C(=O)O[C@H](C)[C@@]2(O)C(=O)O[C@]1(C)[C@@H](OC(C)=O)C1=C(C)[C@]2(CCC(=O)OC2(C)C)CC[C@@]13C`: the result in the experiment with HeLa, in the experiment on Bacillus cereus, in the experiment with A549, with Vibrio parahaemolyticus, with Escherichia coli and with Staphylococcus aureus [1] was inactive. For the same compound, the outcome in the experiment with HepG2, in the experiment with Vibrio alginolyticus and with Staphylococcus aureus [2] was inactive. Also, the inhibition entry with RAW264.7 was “inactive”. In the experiment on Helicoverpa armigera, the midpoint of inhibition, the IC50, lay at 50 µg/mL (≈ 99.5 µM).
As to `COc1c(O)ccc2c1C(=O)O[C@H](CCCC(C)=O)C2`, the outcome in the experiment on HeLa, in the experiment on Bacillus cereus, in the experiment on A549, with Vibrio parahaemolyticus, in the experiment on Escherichia coli and in the experiment on Staphylococcus aureus [1] was inactive. The outcome in the experiment on HepG2, in the experiment on Vibrio alginolyticus and in the experiment on Staphylococcus aureus [2] was inactive. For the same compound, the inhibition entry with RAW264.7 was “inactive”.
The compound `C/C=C(\C)C(=O)O[C@H]1C[C@@H](OC(C)=O)[C@@]2(C(=O)OC)CO[C@H]3[C@@H](O)[C@@](C)([C@]45O[C@@]4(C)[C@H]4C[C@@H]5O[C@@H]5OC=C[C@@]54O)[C@H]4[C@]1(CO[C@]4(O)C(=O)OC)[C@@H]32` [AZADIRACTIN] yielded an IC50 with Helicoverpa armigera of 25 µg/mL (≈ 34.7 µM).
In the case of `CC(=O)OCCC[C@@H]1Cc2cccc(O)c2C(=O)O1`, the outcome in the experiment on HeLa, with Bacillus cereus, with A549, in the experiment on Vibrio parahaemolyticus, with Escherichia coli and in the experiment on Staphylococcus aureus [1] was inactive. The outcome in the experiment on HepG2, in the experiment on Vibrio alginolyticus and with Staphylococcus aureus [2] was inactive. Moreover, the inhibition entry with RAW264.7 was “inactive”.

For the origin of these results see ChEMBL document CHEMBL4316638, “Bioactive Meroterpenoids and Isocoumarins from the Mangrove-Derived Fungus Penicillium sp. TGM112” (J Nat Prod, 2019).
